Test results from ChEMBL document CHEMBL2010740, “Synthesis and evaluation of 2-amido-3-carboxamide thiophene CB₂ receptor agonists for pain management” (Bioorg Med Chem Lett, 2012).

Tests used:
[1] = molecular target: T1, Cannabinoid receptor 2 (Rattus norvegicus, UniProt Q9QZN9); experiment: Displacement of [3H]CP-55940 from rat recombinant CB2 receptor expressed in HEK293 cells after 90 mins; assay type: cell-based
T1 sequence (Q9QZN9 whole entry): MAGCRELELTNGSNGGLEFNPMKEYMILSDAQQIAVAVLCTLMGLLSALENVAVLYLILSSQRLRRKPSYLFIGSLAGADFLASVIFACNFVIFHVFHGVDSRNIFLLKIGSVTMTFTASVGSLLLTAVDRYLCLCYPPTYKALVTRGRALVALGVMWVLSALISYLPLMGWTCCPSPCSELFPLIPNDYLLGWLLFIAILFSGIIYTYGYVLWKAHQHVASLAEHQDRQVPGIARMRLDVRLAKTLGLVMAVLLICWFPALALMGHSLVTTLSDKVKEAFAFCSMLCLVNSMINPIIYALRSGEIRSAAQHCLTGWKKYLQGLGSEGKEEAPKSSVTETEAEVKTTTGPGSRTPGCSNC
How it was run: (§1)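 Competitive binding: [³H]CP-55,940 displaced from membranes of HEK 293 cells stably transfected with human or rat CB₂, or CHO cells stably transfected with human or rat CB₁. Reported as pKi. Determinations >2 (duplicate of duplicate).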

[2] = molecular target: Cannabinoid receptor 1 (Homo sapiens, UniProt P21554); experiment: Displacement of [3H]CP-55940 from human recombinant CB1 receptor expressed in CHO cells after 90 mins; assay type: cell-based; how it was run: as §1
[3] = molecular target: T2, Cannabinoid receptor 2 (Homo sapiens, UniProt P34972); experiment: Displacement of [3H]CP-55940 from human recombinant CB2 receptor expressed in HEK293 cells after 90 mins; assay type: cell-based; how it was run: as §1
[4] = tested on: Rattus norvegicus; experiment: Neurotoxicity in rat assessed as decrease in spontaneous locomotory activity at 1 umol/kg, ip after 30 mins; assay type: toxicity, organism-based; design: scale not given: the % may be the effect or the level left; conditions: in vivo, 0.5 h
How it was run: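 Given intraperitoneally 30 min before testing; horizontal locomotor activity was recorded and compared across doses.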

[5] = molecular target: T2, Cannabinoid receptor 2; experiment: Agonist activity at human recombinant CB2 receptor expressed in HEK293 cells assessed as inhibition of forskolin-induced cAMP production after 20 mins by ELISA; assay type: functional, cell-based
How it was run: (§2)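 cAMP assay in HEK 293 cells stably expressing the relevant CB receptor, with a fixed concentration of forskolin. cAMP was quantified by ELISA. Activation is given as percent of the CP-55,940 control response.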

[6] = molecular target: T1, Cannabinoid receptor 2; experiment: Agonist activity at rat recombinant CB2 receptor expressed in HEK293 cells assessed as inhibition of forskolin-induced cAMP production after 20 mins by ELISA; assay type: functional, cell-based; how it was run: as §2
[7] = molecular target: T2, Cannabinoid receptor 2; experiment: Agonist activity at human recombinant CB2 receptor expressed in HEK293 cells co-expressing chimeric Gaq/o protein by FLIPR assay; assay type: functional, cell-based
How it was run: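 FLIPR functional assay in HEK 293 cells stably co-expressing chimeric Gαq/o protein and the CB receptor. Net peak evoked response was compared with the peak response to CP-55,940.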

[8] = molecular target: Cannabinoid receptor 1 (Rattus norvegicus, UniProt P20272); experiment: Displacement of [3H]CP-55940 from rat recombinant CB1 receptor expressed in CHO cells after 90 mins; assay type: cell-based; how it was run: as §1
[9] = Plasma protein binding in human; assay type: ADME, cell-free; conditions: read-out: PPB (converted)
[10] = Plasma protein binding in rat; assay type: ADME, cell-free; conditions: read-out: PPB (converted)

T2 sequence (P34972 whole entry): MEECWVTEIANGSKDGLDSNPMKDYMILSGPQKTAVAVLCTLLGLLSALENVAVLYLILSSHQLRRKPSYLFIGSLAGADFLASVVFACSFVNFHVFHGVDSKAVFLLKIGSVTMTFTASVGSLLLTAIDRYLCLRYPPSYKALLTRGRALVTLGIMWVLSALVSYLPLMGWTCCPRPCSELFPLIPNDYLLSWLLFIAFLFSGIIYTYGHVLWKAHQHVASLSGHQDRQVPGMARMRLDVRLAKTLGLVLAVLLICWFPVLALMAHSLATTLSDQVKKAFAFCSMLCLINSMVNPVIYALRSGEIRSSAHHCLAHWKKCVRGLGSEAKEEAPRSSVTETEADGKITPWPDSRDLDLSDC
Chain of Cannabinoid receptor 1 (Rattus norvegicus, UniProt P20272) (P20272 whole entry): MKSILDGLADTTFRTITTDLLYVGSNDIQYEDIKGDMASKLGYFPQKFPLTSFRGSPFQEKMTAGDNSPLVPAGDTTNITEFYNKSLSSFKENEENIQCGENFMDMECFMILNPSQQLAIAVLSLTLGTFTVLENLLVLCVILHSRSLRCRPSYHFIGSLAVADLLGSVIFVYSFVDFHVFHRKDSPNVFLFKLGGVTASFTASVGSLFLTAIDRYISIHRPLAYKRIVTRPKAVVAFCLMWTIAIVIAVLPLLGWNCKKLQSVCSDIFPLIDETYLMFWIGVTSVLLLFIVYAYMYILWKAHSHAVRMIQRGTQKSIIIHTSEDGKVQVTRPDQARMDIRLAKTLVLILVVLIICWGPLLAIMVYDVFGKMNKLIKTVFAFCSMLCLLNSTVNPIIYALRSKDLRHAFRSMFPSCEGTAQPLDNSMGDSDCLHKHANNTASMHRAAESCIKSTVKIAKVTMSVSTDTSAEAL
Chain of Cannabinoid receptor 1 (Homo sapiens, UniProt P21554) (P21554 whole entry): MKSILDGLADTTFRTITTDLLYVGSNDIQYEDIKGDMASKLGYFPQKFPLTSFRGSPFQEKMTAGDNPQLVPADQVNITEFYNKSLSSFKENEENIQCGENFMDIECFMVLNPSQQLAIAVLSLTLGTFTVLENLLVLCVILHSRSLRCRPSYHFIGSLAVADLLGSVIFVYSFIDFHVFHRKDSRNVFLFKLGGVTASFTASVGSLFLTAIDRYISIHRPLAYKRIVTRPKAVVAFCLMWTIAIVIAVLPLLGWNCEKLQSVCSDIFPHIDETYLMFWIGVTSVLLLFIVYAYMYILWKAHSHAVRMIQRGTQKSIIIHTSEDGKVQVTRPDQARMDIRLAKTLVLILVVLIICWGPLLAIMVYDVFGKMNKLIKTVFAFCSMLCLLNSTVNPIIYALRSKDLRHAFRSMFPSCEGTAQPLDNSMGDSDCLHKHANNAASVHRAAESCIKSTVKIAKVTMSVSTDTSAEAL

Row | SMILES | Ki [1] | Ki [2] | Ki [3] | Activity [4] | IC50 [5] | IC50 [6] | IC50 [7] | Ki [8] | fraction unbound [9] | fraction unbound [10]
1 | CCNC(=O)c1c(NC(=O)C23CC4CC(CC2C4)C3)sc2c1CCOC2 | 295 nM | > 10000 nM | 214 nM |  |  |  |  |  |  | 
2 | O=C(CCCN1CCC(O)(c2ccc(Cl)cc2)CC1)c1ccc(F)cc1 [HALOPERIDOL] |  |  |  | 68% |  |  |  |  |  | 
3 | COCCNC(=O)c1c(NC(=O)C23CC4CC(CC2C4)C3)sc2c1CCOC2 | 263 nM | > 10000 nM | 120 nM |  |  |  |  |  |  | 
4 | CCCNC(=O)c1c(NC(=O)C2C(C)(C)C2(C)C)sc2c1CCOC2 | 4.37 nM | > 10000 nM | 91.2 nM |  | 1 nM | > 10000 nM | 52.5 nM | 191 nM |  | 
5 | CCCNC(=O)c1c(NC(=O)C2CC3CCC2C3)sc2c1CCOC2 (stereo not given) | 269 nM | > 10000 nM | 105 nM |  |  |  |  |  |  | 
6 | CCCNC(=O)c1c(NC(=O)C23CC4CC(CC(C4)C2)C3)sc2c1CCOC2 | 20 nM | > 10000 nM | 33.9 nM |  | 11.2 nM | > 10000 nM | 42.7 nM | 525 nM | < 0.01 | < 0.01
7 | O=C(c1c(NC(=O)C23CC4CC(CC2C4)C3)sc2c1CCOC2)N1CCOCC1 | > 10000 nM | > 10000 nM | 91.2 nM |  |  |  |  | > 10000 nM |  | 
